Results on six molecules are retold here after ChEMBL document CHEMBL4261598, “Synthesis of novel mono and bis nitric oxide donors with high cytocompatibility and release activity” (Bioorg Med Chem Lett, 2018).

Series [1] deals with Liver. Briefly: Induction of NO release in rat liver microsomes assessed as nitrite levels after 10 mins in presence of NADPH and dioxygen by Griess assay. The series is classed as functional. The note with it: microsome. In outline: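 Amidoximes incubated 10 min with rat liver microsomes and NADPH; supernatant nitrite quantified by Griess assay, expressed as nmol NO2-/mg P450. Background from controls lacking microsomes, amidoxime or NADPH, or with parent nitrile, was subtracted. 4-Chlorobenzamidoxime served as reference. Mean ± SEM of three to five independent experiments.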

The test system of series [2] is VSMC. Briefly: Induction of NO release in human VSMC assessed as intracellular S-nitrosothiol level at 50 uM after 1 hr by fluorimetric method. The series is classed as functional. The procedure, abridged: (§1)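 HVSMC seeded in 6-well plates 48 h before, then incubated 1 h at 37°C with compound (mono-amidoximes and GSNO reference 100 µM, bis-amidoxime 50 µM); controls PBS with 0.1% DMSO. Cells washed and lysed, then RSNO and nitrite quantified immediately by fluorometric 2,3-diaminonaphthalene/N2O3 assay giving naphthotriazole (ex 375, em 415 nm). Mean ± SEM, three independent experiments.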

Series [3] concerns VSMC. Kind of series: (§2) Cytotoxicity against human VSMC assessed as cell viability at 100 uM after 24 hrs by MTT assay. The series is classed as cell-based. The conditions noted are these: vsmc, 24 h, 100 µM. The procedure, abridged:
(§3)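 Human vascular smooth muscle cells incubated 24 h with amidoximes over 0.001 to 100 µM; viability measured (method in Supporting Information). Mean ± SEM of three to four tests, two-way ANOVA.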

The test system of series [4] is VSMC. Kind of series: Induction of NO release in human VSMC assessed as intracellular S-nitrosothiol level at 100 uM after 1 hr by fluorimetric method. Type of series: functional. In outline: as §1
Series [5] can be described thus: as §2. Type of series: cell-based. The conditions noted are these: VSMC cells, read-out: Activity. The procedure, abridged: as §3

Activity calls are given as the source filed them. The rule behind the calls is not given here.

On to `N/C(CCCCOc1ccc(/C(N)=N/O)cc1)=N\O`, for which the result in series [1] was Active. For the same molecule, the Activity in series [2] was 0.17 µM; in series [3] it was “Non-Toxic”.

For the molecule `N/C(=N\O)c1ccc(Cl)cc1`, the Activity in series [1] turned out to be 1.3 nmol/mg; in series [4], 0.03 µM.

On to `COc1ccc(C(=N)NO)cc1`, for which the Activity in series [1] is 1.5 nmol/mg; in series [3], “Non-Toxic”; in series [4] it was 0.21 µM.

Take `N/C(CCCCOc1ccccc1)=N\O`: in series [1], the result was Active. Also, the Activity result in series [3] was “Non-Toxic”.

With `N[C@@H](CCC(=O)N[C@@H](CSN=O)C(=O)NCC(=O)O)C(=O)O`, the result in series [4] was Active.

For the molecule `N/C(=N\O)c1ccc(O)cc1`, the Activity in series [1] is 2.4 nmol/mg; in series [4], 0.2 µM. For the same molecule, in series [5], the viability at 24 h, 100 µM turned out to be 74.7%.
